# Experimental data from the array DNA melting data of Ke et al. (doi:10.1101/2024.01.08.574731).
# How the values were obtained:
# [1] = folding enthalpy; higher = less favourable; fluorescence melt of hairpins on a sequencing array, two-state fit; conditions: sodium 0.088 M
# Outline: (§1)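 Library hairpins on a sequenced MiSeq flow cell carried annealed Cy3 and quencher oligos, and their Cy3 fluorescence was imaged in 50 mM Na-HEPES pH 8.0 with 25 mM NaCl, in 2.5 °C steps up to 60 °C. Signals were normalised to Cy3 before quenching and to control constructs. Melting temperature and folding enthalpy were obtained from bootstrapped two-state fits, combined by inverse-variance weighting across four replicates, and the fitted temperatures were then raised by 9.35 °C to match UV melts.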
# [2] = melting temperature; fluorescence melt of hairpins on a sequencing array, two-state fit, raised by 9.35 °C to match UV melts; conditions: sodium 0.088 M
# Outline: as §1
Sequence,folding enthalpy [1],Tm [2]
GACTGGCGAAAGCCGTC (((.(((....)))))),-11.5 kcal/mol,67 °C
GACTGGGGAAACCCAATC ((.((((....)))).)),-14.6 kcal/mol,31.7 °C
GACTGGGGAAACCCAGTC (((((((....))))))),-40.3 kcal/mol,66.6 °C
GACTGGGGAAACCTGGTC (((..((....))..))),-34.9 kcal/mol,38.9 °C
GACTGTGGAAACACAATC ((.((((....)))).)),-15.5 kcal/mol,31.6 °C
GACTGTGGAAACATGGTC (((..((....))..))),-28.7 kcal/mol,37.9 °C
GACTTCGGAAACGAAGCC (.(((((....))))).),-15 kcal/mol,45.6 °C
GACTTGGGAAACTAAGTC (((((.(....).))))),-28.2 kcal/mol,42.5 °C
GACTTTGCGAAAGCAGTC (((..(((....)))))),-14.4 kcal/mol,32.8 °C
GAGAAACGAAAGTTACTC (((.(((....))).))),-28.9 kcal/mol,41.7 °C
GAGAACCGAAAGGTACTC (((.(((....))).))),-34.9 kcal/mol,50.7 °C
GAGAACGAAAGTTTTCTC ((((((....)))..))),-30.2 kcal/mol,38.4 °C
GAGAACGGAAACGCTCTC ((((.((....)).)))),-28.6 kcal/mol,43.2 °C
GAGAACGGAAACGTTCTC (((((((....))))))),-41.8 kcal/mol,64.7 °C
GAGAAGCGAAAGCTCTC (((.(((....)))))),-20.1 kcal/mol,50.2 °C
GAGAAGCGAAAGCTGCTC (((.(((....))).))),-27.4 kcal/mol,58.1 °C
GAGAAGGGAAACCTTCTC (((((((....))))))),-50.6 kcal/mol,55.5 °C
GAGAATGAAAATTCTC ((((((....)))))),-31.8 kcal/mol,46 °C
GAGACAGGAAACTGCCTC (((.(((....))).))),-39.7 kcal/mol,42.3 °C
GAGACAGGAAACTGTCCC (.(((((....))))).),-13 kcal/mol,39.4 °C
GAGACAGGAAACTGTCTC (((((((....))))))),-49.7 kcal/mol,60.1 °C
GAGACCACGAAAGTGCTC (((..(((....)))))),-9.82 kcal/mol,27.7 °C
GAGACCCGAAAGGGCTC (((.(((....)))))),-26.8 kcal/mol,55.4 °C

Sequence,folding enthalpy [1],Tm [2]
GAGACCGAAAGGTAACTC ((((((....)))..))),-12.3 kcal/mol,39.7 °C
GAGACCGAAAGGTACCTC ((((((....)))..))),-11.9 kcal/mol,30.7 °C
GAGACCGAAAGGTATCTC ((((((....)))..))),-24 kcal/mol,53 °C
GAGACCGAAAGGTGCTC ((((((....))).))),-21.4 kcal/mol,46.9 °C
GAGACCGAAAGGTTCCTC ((((((....)))..))),-12.4 kcal/mol,32 °C
GAGACCGAAAGGTTGCTC ((((((....)))..))),-14.1 kcal/mol,36.2 °C
GAGACCGAAAGGTTTCTC ((((((....)))..))),-22.5 kcal/mol,50.6 °C
GAGACCGGAAACGATCTC ((((.((....)).)))),-31.9 kcal/mol,42 °C
GAGACGCCGAAAGGCCTC (((..(((....)))))),-8.48 kcal/mol,30.6 °C
GAGACGGCGAAAGCCCTC (((..(((....)))))),-6.29 kcal/mol,34.5 °C
GAGACTGGAAACGGTCTC (((((.(....).))))),-46 kcal/mol,49.9 °C
GAGAGACGAAAGTCCTC (((.(((....)))))),-17.9 kcal/mol,46.9 °C
GAGAGAGGAAACTCCCTC (((.(((....))).))),-22.1 kcal/mol,28.6 °C
GAGAGCCGAAAGGCGCTC (((.(((....))).))),-22.9 kcal/mol,67.8 °C
GAGAGCGAAAGCTAGCTC ((((((....)))..))),-13.8 kcal/mol,36.6 °C
GAGAGCGAAAGCTATCTC ((((((....)))..))),-22.4 kcal/mol,51.2 °C
GAGAGCGAAAGCTGTCTC ((((((....)))..))),-20.3 kcal/mol,51.1 °C
GAGAGCGAAAGCTTTCTC ((((((....)))..))),-21.4 kcal/mol,46.6 °C
GAGAGGAAACTCTC (((((....))))),-23.4 kcal/mol,44.6 °C
GAGAGGGGAAACCCTTTC ((.((((....)))).)),-16.8 kcal/mol,36.4 °C
GAGAGTGGAAACACTTTC ((.((((....)))).)),-19.4 kcal/mol,37.6 °C
GAGATAGGAAACCATCTC (((((.(....).))))),-23.5 kcal/mol,34.1 °C
GAGATCCGAAAGGAACTC (((.(((....))).))),-32.2 kcal/mol,50.2 °C

Sequence,folding enthalpy [1],Tm [2]
GAGATCGGAAACGATTTC ((.((((....)))).)),-26.8 kcal/mol,42.3 °C
GAGATCGGAAACGGTCTC ((((.((....)).)))),-44.5 kcal/mol,51.3 °C
GAGATGGGAAACCATCCC (.(((((....))))).),-13.1 kcal/mol,38.7 °C
GAGATTGGAAACAATCCC (.(((((....))))).),-19.6 kcal/mol,34 °C
GAGATTGGAAACAATCTC (((((((....))))))),-42.2 kcal/mol,56.4 °C
GAGCAAGGAAACCTGCTC (((((.(....).))))),-27.6 kcal/mol,48.5 °C
GAGCACGAAAGTGAACTC ((((((....)))..))),-20.2 kcal/mol,42.9 °C
GAGCACGAAAGTGATCTC ((((((....)))..))),-23.7 kcal/mol,57.1 °C
GAGCACGGAAACGTGCCC (.(((((....))))).),-6.99 kcal/mol,53.6 °C
GAGCAGGGAAACCTGCCC (.(((((....))))).),-12.8 kcal/mol,42.1 °C
GAGCATGGAAACATACTC (((.(((....))).))),-26.1 kcal/mol,35.6 °C
GAGCCACGAAAGTGCCTC (((.(((....))).))),-16.9 kcal/mol,42.1 °C
GAGCCAGGAAACTAGCTC ((((.((....)).)))),-26.2 kcal/mol,37.4 °C
GAGCCCACGAAAGTGCTC (((..(((....)))))),-16 kcal/mol,35.8 °C
GAGCCCCGAAAGGGTCTC (((.(((....))).))),-32.9 kcal/mol,57.1 °C
GAGCCCGAAAGGGATCTC ((((((....)))..))),-24.6 kcal/mol,69 °C
GAGCCCGAAAGGGCACTC ((((((....)))..))),-11 kcal/mol,62.2 °C
GAGCCCGAAAGGGTACTC ((((((....)))..))),-13.1 kcal/mol,43.1 °C
GAGCCCGAAAGGGTCCTC ((((((....)))..))),-13.2 kcal/mol,42.5 °C
GAGCCCGAAAGGGTCTC ((((((....))).))),-23.8 kcal/mol,59 °C
GAGCCCGGAAACGAGCTC ((((.((....)).)))),-35.8 kcal/mol,50.2 °C
GAGCCGGGAAACTGGCTC (((((.(....).))))),-36.2 kcal/mol,63.3 °C
GAGCCTCCGAAAGGACTC (((..(((....)))))),-11.8 kcal/mol,31.9 °C

Sequence,folding enthalpy [1],Tm [2]
GAGCGAGGAAACTCGCCC (.(((((....))))).),-7.21 kcal/mol,53.6 °C
GAGCGAGGAAACTCGTTC ((.((((....)))).)),-27 kcal/mol,48.8 °C
GAGCGAGGAAACTTGCTC ((((.((....)).)))),-25.1 kcal/mol,52.2 °C
GAGCGCACGAAAGTGCTC (((..(((....)))))),-8.27 kcal/mol,38.1 °C
GAGCGCCGAAAGGCCCTC (((.(((....))).))),-15.4 kcal/mol,47.6 °C
GAGCGCGAAAGCGACTC ((((((....))).))),-16.9 kcal/mol,60.3 °C
GAGCGCGAAAGCGGGCTC ((((((....)))..))),-16.2 kcal/mol,67.9 °C
GAGCGCGAAAGCGTGCTC ((((((....)))..))),-17.1 kcal/mol,56.4 °C
GAGCGCGGAAACGCACCC (.(.(((....))).).),-7.47 kcal/mol,31.7 °C
GAGCGGGGAAACCCACTC (((.(((....))).))),-28.4 kcal/mol,46.2 °C
GAGCGGGGAAACCCGTTC ((.((((....)))).)),-20.1 kcal/mol,53 °C
GAGCGTACGAAAGTACTC (((..(((....)))))),-13.4 kcal/mol,27 °C
GAGCGTGGAAACGTGCTC ((((..(....)..)))),-19.3 kcal/mol,47.6 °C
GAGCTACGAAAGTACCTC (((.(((....))).))),-19 kcal/mol,30.6 °C
GAGCTAGGAAACTAGCTC (((((((....))))))),-37.9 kcal/mol,62.4 °C
GAGCTCCGAAAGGAACTC (((.(((....))).))),-27.5 kcal/mol,50.6 °C
GAGCTCCGAAAGGACCTC (((.(((....))).))),-20.2 kcal/mol,38.1 °C
GAGCTCGGAAACGGGTTC ((.(.((....)).).)),-14.2 kcal/mol,42.3 °C
GAGCTGGAAACAGCTC ((((((....)))))),-26 kcal/mol,67.6 °C
GAGCTTGGAAACAGGCTC ((((.((....)).)))),-45 kcal/mol,49.3 °C
GAGCTTGGAAACGAGCTC (((((.(....).))))),-45.1 kcal/mol,53.4 °C
GAGGAAGCGAAAGCTCTC (((..(((....)))))),-13.7 kcal/mol,35.4 °C
